Assay results: ChEMBL document CHEMBL1139299, “Facilitated phospholipid translocation in vesicles and nucleated cells using synthetic small molecule scramblases” (Bioorg Med Chem, 2009)

Experiments:
Format in all cases: functional
PC-3 [1] = assay: Cytotoxicity against human PC3 cells by MTT assay; details: read-out: LD50 (the source's name)
Summary of the method: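 PC3 cells grown in Ham's F-12K with 10% FBS were seeded at ≥5 × 10^4 cells/mL, dosed from DMSO stock for 24 h, then given fresh growth medium plus MTT for 4 h. SDS in 0.01 M HCl was added for 18 h at 37°C, 5% CO2. A570 was read. % living cells was calculated against a no-cell blank and a DMSO-only control, and LD50 was reported.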

Jurkat = assay: Cytotoxicity against human Jurkat cells by MTT assay; details: read-out: LD50 (the source's name)
Summary of the method: (§1)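 Cells (Jurkat and LNCaP grown in RPMI with 10% FBS) were seeded at ≥5 × 10^4 cells/mL, dosed from DMSO stock for 24 h, then given fresh medium plus MTT (Jurkat pelleted first). After 4 h, SDS in 0.01 M HCl was added for 18 h at 37°C. A570 was read. % living cells was calculated against a no-cell blank and a DMSO-only control, and LD50 was reported.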

LNCaP = assay: Cytotoxicity against human LNCAP cells by MTT assay; details: read-out: LD50 (the source's name); summary of the method: as §1
PC-3 [2] = assay: Induction of endogenous phospholipidserine distribution in human PC3 cells at 100 uM by Annexin-V-FITC
Summary of the method: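 PC3 cells detached with trypsin at 90% confluency and resuspended in TES buffer (5 mM TES, 100 mM NaCl, pH 7.4) at 1 × 10^5 cells/mL. Scramblase added from DMSO stock, 100 μM final, 2 h at 37°C, 5% CO2. Pelleted, resuspended in binding buffer, stained 15 min at 37°C with Annexin V-FITC plus 7AAD (500 ng/mL) to exclude necrotic cells. Annexin-positive fraction read by flow cytometry; three independent experiments.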

Molecule `Cc1ccc(S(=O)(=O)NCCN(CCNC(=O)Nc2ccc(C#N)cc2)CCNS(=O)(=O)c2ccc(C)cc2)cc1` has a CC50 (PC-3 [1]) of over 100 µM, a CC50 (Jurkat) of over 100 µM and a CC50 (LNCaP) of over 100 µM.
`Cc1ccc(S(=O)(=O)NCCN(CCNC(=O)Nc2ccc(Oc3ccccc3)cc2)CCNS(=O)(=O)c2ccc(C)cc2)cc1` showed a CC50 (PC-3 [1]) of over 100 µM, a CC50 (Jurkat) of over 100 µM and a CC50 (LNCaP) of over 100 µM.
Work on `Cc1ccc(S(=O)(=O)NCCN(CCNC(=O)Nc2ccc(OC(F)(F)F)cc2)CCNS(=O)(=O)c2ccc(C)cc2)cc1` yielded a CC50 (PC-3 [1]) of over 100 µM, a CC50 (Jurkat) of over 100 µM and a CC50 (LNCaP) of over 100 µM.
For `Cc1ccc(S(=O)(=O)NCCN(CCNC(=O)Nc2ccc(C(C)C)cc2)CCNS(=O)(=O)c2ccc(C)cc2)cc1`, the Activity (PC-3 [2]) was under 5%, the CC50 (PC-3 [1]) was over 100 µM and the CC50 (Jurkat) was over 100 µM. It also gave a CC50 (LNCaP) of over 100 µM.
`Cc1ccc(S(=O)(=O)NCCN(CCNC(=O)Nc2ccc(Br)cc2)CCNS(=O)(=O)c2ccc(C)cc2)cc1` showed a CC50 (PC-3 [1]) of over 100 µM, a CC50 (Jurkat) of over 100 µM and a CC50 (LNCaP) of over 100 µM.
For `COc1ccc(NC(=O)NCCN(CCNS(=O)(=O)c2ccc(C)cc2)CCNS(=O)(=O)c2ccc(C)cc2)cc1`, the CC50 (PC-3 [1]) was over 100 µM, the CC50 (Jurkat) was over 100 µM and the CC50 (LNCaP) was over 100 µM.
In the case of `Cc1ccc(S(=O)(=O)NCCN(CCNC(=S)Nc2ccc(Cl)cc2)CCNS(=O)(=O)c2ccc(C)cc2)cc1`, the CC50 (PC-3 [1]) is reported as 25 µM, the CC50 (Jurkat) is reported as 15 µM and the CC50 (LNCaP) is reported as 15 µM.
With `Cc1ccc(S(=O)(=O)NCCN(CCNC(=O)Nc2ccc(C(C)(C)C)cc2)CCNS(=O)(=O)c2ccc(C)cc2)cc1` the CC50 (PC-3 [1]) was over 100 µM, the CC50 (Jurkat) was over 100 µM and the CC50 (LNCaP) was over 100 µM.
Molecule `Cc1ccc(S(=O)(=O)NCCN(CCNCc2ccccc2)CCNS(=O)(=O)c2ccc(C)cc2)cc1` has a CC50 (PC-3 [1]) of 25 µM, a CC50 (Jurkat) of 25 µM and a CC50 (LNCaP) of 40 µM.
Work on `Cc1ccc(S(=O)(=O)NCCN(CCNC(=O)Nc2ccc([N+](=O)[O-])cc2)CCNS(=O)(=O)c2ccc(C)cc2)cc1` yielded an Activity (PC-3 [2]) of under 5%, a CC50 (PC-3 [1]) of over 100 µM and a CC50 (Jurkat) of over 100 µM. It also gave a CC50 (LNCaP) of over 100 µM.
Work on `Cc1ccc(S(=O)(=O)NCCN(CCNC(=O)Nc2ccc(Cl)cc2)CCNS(=O)(=O)c2ccc(C)cc2)cc1` yielded a CC50 (PC-3 [1]) of over 100 µM, a CC50 (Jurkat) of over 100 µM and a CC50 (LNCaP) of over 100 µM.
`Cc1ccc(NC(=O)NCCN(CCNS(=O)(=O)c2ccc(C)cc2)CCNS(=O)(=O)c2ccc(C)cc2)cc1` gave a CC50 (PC-3 [1]) of over 100 µM, a CC50 (Jurkat) of over 100 µM and a CC50 (LNCaP) of over 100 µM.
`Cc1ccc(S(=O)(=O)NCCN(CCNC(=O)Nc2ccc(C(F)(F)F)cc2)CCNS(=O)(=O)c2ccc(C)cc2)cc1` showed a CC50 (PC-3 [1]) of over 100 µM, a CC50 (Jurkat) of over 100 µM and a CC50 (LNCaP) of over 100 µM.
For `Cc1ccc(S(=O)(=O)NCCN(CCNC(=O)Nc2ccccc2)CCNS(=O)(=O)c2ccc(C)cc2)cc1`, the Activity (PC-3 [2]) was under 5%, the CC50 (PC-3 [1]) was over 100 µM and the CC50 (Jurkat) was over 100 µM. It also gave a CC50 (LNCaP) of over 100 µM.
`CC(=O)c1ccc(NC(=O)NCCN(CCNS(=O)(=O)c2ccc(C)cc2)CCNS(=O)(=O)c2ccc(C)cc2)cc1` showed a CC50 (PC-3 [1]) of over 100 µM, a CC50 (Jurkat) of over 100 µM and a CC50 (LNCaP) of over 100 µM.
`Cc1ccc(S(=O)(=O)NCCN(CCNC(=O)[C@H](N)Cc2ccccc2)CCNS(=O)(=O)c2ccc(C)cc2)cc1` gave a CC50 (PC-3 [1]) of 15 µM, a CC50 (Jurkat) of 25 µM and a CC50 (LNCaP) of 40 µM.
